Rows were chosen to be rich in hits. Some 3.8% of all compounds tested hit in one or more screens of this group.
RGS4 act: RGS4 potentiation or activation; B-score at 10 µM; hit rate 0.92% among 310,000; HEK293 M3R/inducible RGS4, carbachol calcium flux Fluo4; active compounds read low;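 active = B-score of the integrated calcium signal more than 4 SD below the library mean, with starting fluorescence not abnormally high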;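 note: negative B-score means reduced calcium response which marks RGS4 activation or potentiation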
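test system = HEK293 cells with stable M3R and inducible RGS4 | schedule = recording 10 s baseline at 1 Hz, 100 s post-agonist | technique = Fluo4-AM (2 µM) calcium-flux fluorescence, kinetic read | measure = Agonist-evoked peak-minus-minimum fluorescence over baseline, integrated ratio, B score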
Lipid droplet: hepatic lipid droplet formation modulation; AML12 mouse hepatocytes, oleate lipid droplets, BODIPY imaging; inhibition, % at 6.5 µM; hit rate 0.4% among 240,000; AID 1656;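 active = lipid droplet intensity inhibited by at least 50%, with more than 500 cells counted; inconclusive = wells with under 300 cells, treated as cytotoxic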
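Assay system: AML12 hepatocytes (mouse) / Also added: 100 µM oleic acid challenge / Times: overnight treatment with compound plus oleate / Detection: high-content imaging of BODIPY-stained droplets and DAPI nuclei / Evaluation: % inhibition of lipid droplet signal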
MrgX1 antag: human MrgX1 receptor antagonism, primary screen; hit rate 1.3% among 310,000; MRGX1-HEK293 calcium flux, Fluo-4, BAM8-22 antagonism; active compounds read low; AID 588676; B-score at 10 µM; Q96LB2;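 active = calcium-response B-score plate-corrected more than 3 library SD below zero, starting fluorescence within 5 deviations, no agonist response on first addition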;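 note: peak minus trough fluorescence over baseline after final BAM8-22 challenge near maximal dose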
Target sequence (Q96LB2 whole entry, looked up): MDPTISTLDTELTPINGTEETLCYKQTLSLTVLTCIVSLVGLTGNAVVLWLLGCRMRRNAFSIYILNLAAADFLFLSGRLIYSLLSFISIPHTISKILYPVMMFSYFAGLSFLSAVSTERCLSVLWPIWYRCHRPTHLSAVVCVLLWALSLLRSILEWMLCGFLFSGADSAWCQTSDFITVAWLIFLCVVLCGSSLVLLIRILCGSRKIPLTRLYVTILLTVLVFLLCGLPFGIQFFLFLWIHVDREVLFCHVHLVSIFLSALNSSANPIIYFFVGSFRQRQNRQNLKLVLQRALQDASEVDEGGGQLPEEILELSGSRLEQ
MrgX1 PAM: allosterically activates human MrgX1 receptor signaling. Q96LB2. MrgX1-HEK293, Fluo-4 calcium flux, FDSS; active compounds read high. B-score at 10 µM. hit rate 0.63% among 310,000;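 active = plate-corrected calcium response at least 3 library SD above typical, normal starting fluorescence, not activating the receptor alone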;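 note: compound read alongside a low EC10 to EC30 dose of BAM8-22 agonist; peak minus trough fluorescence over baseline measured at the second addition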
MrgX1 ag: agonists of human MrgX1 receptor. hit rate 0.44% among 310,000. AID 588627. B-score at 10 µM. MrgX1-HEK293 cells, Fluo-4 calcium fluorescence, agonist mode; active compounds read high;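 active = calcium response B-score plate-corrected fluorescence ratio at least 3 library SD, with starting fluorescence B-score inside 5 SD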
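Assay system: stable human MrgX1 HEK293 cell line. Quantity: 15,000 cells per well. Schedule: cells plated overnight, dye loaded 0.5 h 37 °C, 0.5 h room temperature. Detection: Fluo-4 NW calcium-flux fluorescence, kinetic read. Read-out basis: peak-minus-minimum fluorescence over baseline, converted to B scores. Control set: positive and negative control wells on each plate.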
RGS4 inh: human RGS4 inhibition. HEK293 M3R/RGS4 inducible, Fluo-4 calcium flux; active compounds read high; triggered by carbachol at its EC20. B-score at 10 µM. hit rate 0.45% among 310,000;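 active = B-score, a plate-corrected calcium signal, over three deviations above library mean, with baseline fluorescence within five deviations of library mean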;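 note: RGS4 expression induced by doxycycline in cells with stable M3 receptor; B-score is computed from the integrated fluorescence ratio over baseline after carbachol; higher B-score means a larger calcium signal and so more RGS4 inhibition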
Target sequence (P49798 whole entry, looked up): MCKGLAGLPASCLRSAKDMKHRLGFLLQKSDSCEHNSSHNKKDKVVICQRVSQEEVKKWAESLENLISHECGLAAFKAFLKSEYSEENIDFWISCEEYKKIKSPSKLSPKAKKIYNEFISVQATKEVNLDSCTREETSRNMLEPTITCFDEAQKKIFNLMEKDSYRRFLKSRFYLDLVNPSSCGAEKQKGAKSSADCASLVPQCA
RGS4 block valid: RGS4 inhibitor validation; shares compounds with RGS4 inh; HEK293 M3R/RGS4, carbachol calcium Fluo-4 fluorescence; carbachol added at its EC20; 0 = buffer wells, 100 = carbachol control; calcium response, % at 10 µM; hit rate 65% among 1,700; AID 492999;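 active = duplicate-averaged calcium response above the buffer-only control mean plus 5 SD of those controls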;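 note: integrated fluorescence ratio F max minus min over baseline F0; higher response in RGS4-induced cells means RGS4 inhibition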
RGS4 uninduced: checks RGS4 inhibitor effects in non-induced HEK293 M3R cells; shares compounds with RGS4 inh; carbachol calcium Fluo-4; submaximal (EC20) carbachol stimulus; buffer wells 0%, carbachol control wells 100%; activity (percent), % at 10 µM; hit rate 20% among 1,900; AID 493000; call rule not given here;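 note: RGS4 induction absent so cells express M3R without RGS4; higher means more calcium signal and flags a non-specific hit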
RGS4 inh ctr2: signal in non-induced cells without carbachol, RGS4 inhibitor counter-screen; shares compounds with RGS4 inh; HEK293 M3R/RGS4 non-induced, Fluo-4 calcium, no carbachol; normalised: buffer wells 0%, carbachol wells 100%; calcium response (agonist-mode artifact), % at 10 µM; hit rate 22% among 1,900; AID 493001;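 active = duplicate-averaged calcium rise in uninduced cells above buffer wells' mean plus 5 SD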
MrgX1 ag confirm: reconfirmed activator of human MrgX1 receptor signaling. MrgX1-HEK293, Fluo-4 calcium fluorescence, FDSS. shares compounds with MrgX1 ag. activation, % at 10 µM. hit rate 78% among 600;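 active = calcium signal rise, corrected for plate position, at least 3 library SD high, with starting brightness within 5 such deviations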
MrgX1 PAM conf: reconfirmed allosteric activator of human MrgX1 receptor; MrgX1-HEK293, Fluo-4 calcium fluorescence, FDSS; hit rate 13% among 1,200; shares compounds with MrgX1 PAM; activation (ratio percentage), % at 10 µM;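 active = ratio at least 3 SD above the weak peptide control, stable starting fluorescence, no direct agonism earlier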;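 note: compound followed by low BAM8-22 agonist challenge near EC20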
HEK293 Ca flux: MrgX1 antagonist counter-screen hit in parental HEK293 cells. Fluo-4 calcium fluorescence, FDSS. AID 624111. fluorescence ratio F(max-min)/F0 at 10 µM. shares compounds with MrgX1 antag. hit rate 2% among 4,000;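 active = duplicate-averaged calcium fluorescence ratio at least three times the standard deviation of buffer wells, a nonspecific response in parental cells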
HEK293 Ca counter: MrgX1 allosteric activator counter-screen hit in parental HEK293 cells | parental HEK293 calcium flux, Fluo-4 fluorescence ratio; active compounds read high | fluorescence ratio F(max-min)/F0 at 10 µM | shares compounds with MrgX1 antag | hit rate 0.4% among 4,000 | AID 624114;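 active = calcium fluorescence ratio, averaged over duplicates, at least 3 SD of the buffer-well ratio, meaning a nonspecific response in receptor-free cells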;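 note: untransfected parental HEK293 lacking MrgX1 used as counterscreen for MrgX1 allosteric activators; fluorescence change taken during the second addition on a kinetic imager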
HEK293 Ca cntr2: counter-screen for MrgX1 activators: effect in parental HEK293 cells | shares compounds with MrgX1 antag | Fluo-4 calcium fluorescence (FDSS); active compounds read high | fluorescence ratio F(max-min)/F0 at 10 µM | hit rate 8.7% among 4,000 | AID 624115;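 active = calcium fluorescence ratio at least three times the spread of buffer wells, meaning a non-specific response in parental cells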
Numbers stand for hits; . = inactive; ? = inconclusive; / = not tested or not shown.

SMILES | RGS4 act | Lipid droplet | MrgX1 antag | MrgX1 PAM | MrgX1 ag | RGS4 inh | RGS4 block valid | RGS4 uninduced | RGS4 inh ctr2 | others
O=C(Cn1cc(C=C2C(=O)NC(=O)NC2=O)c2ccccc21)NCC1CCCO1 (centres undefined) | . | . | . | . | . | . | / | / | /
CCOC(=O)C1=C(N)Oc2c(c(=O)oc3ccccc23)C12C(=O)N(C)c1ccccc12 (centres undefined) | . | / | . | 8.5 | . | . | / | / | / | MrgX1 PAM conf=16%;HEK293 Ca flux=.;HEK293 Ca counter=.;HEK293 Ca cntr2=.
CC1(C)CSC(=NCc2ccccc2)N1 | . | . | . | . | 164 | . | / | / | / | MrgX1 ag confirm=677%;HEK293 Ca flux=.;HEK293 Ca counter=.;HEK293 Ca cntr2=129
CCN(CC)C(=O)Cn1cc(/C=C2\C(=O)NC(=O)N(c3ccccc3F)C2=O)c2ccccc21 | . | / | . | . | 27 | 6.6 | 38% | . | 430%
Nc1c(Cl)cc([N+](=O)[O-])cc1Cl | / | / | . | . | . | / | / | / | /
COc1cccc(C2(C#N)CCN(C)CC2)c1 | . | . | . | 6.5 | . | . | / | / | / | MrgX1 PAM conf=.;HEK293 Ca flux=.;HEK293 Ca counter=.;HEK293 Ca cntr2=.
Clc1cc(Cl)cc(NC2=NCCS2)c1 | . | . | . | . | . | . | / | / | /
CNc1ccc2oc(C[C@H]3O[C@@]4(CC[C@H]3C)O[C@H]([C@H](C)C(=O)c3ccc[nH]3)[C@H](C)C[C@H]4C)nc2c1C(=O)O | . | . | . | . | 160 | . | / | / | / | MrgX1 ag confirm=823%;HEK293 Ca flux=.;HEK293 Ca counter=.;HEK293 Ca cntr2=158
Cc1cccc(NP(=O)(Oc2ccccc2)Oc2ccccc2)c1C | . | . | . | . | . | . | / | / | /
C[C@H]1CCC[C@H](O)CCCCCc2cc(O)cc(O)c2C(=O)O1 | . | / | . | . | . | . | / | / | /
CSc1ccc(CN2CCN(C(=O)COc3cccc(C)c3)CC2)cc1 | . | . | . | . | . | . | / | / | /
CC(C)CN(CC(C)C)c1ccc(C=C2C(=O)NC(=S)NC2=O)cc1[N+](=O)[O-] | . | / | . | . | . | . | / | / | /
CN(C)/C=C/C(=O)C(Cl)(Cl)Cl | . | . | . | . | . | . | / | / | /
NC1=Nc2ccccc2Oc2ccccc21 | . | / | . | . | 55 | . | / | / | / | MrgX1 ag confirm=226%;HEK293 Ca flux=.;HEK293 Ca counter=.;HEK293 Ca cntr2=.
CCNC(=O)[C@H]1O[C@@H](n2cnc3c(N)ncnc32)[C@H](O)[C@@H]1O | . | . | . | . | . | 9.8 | 34% | . | .
O=C1/C(=C\c2ccc(Cl)c(Cl)c2)N2CCC1CC2 | . | . | . | . | . | 21 | 16% | . | .
CCOc1ccc(-n2c(O)c(N=Nc3ccc([N+](=O)[O-])cc3)c(=O)[nH]c2=O)cc1 | . | . | . | . | . | . | / | / | /
NC(=O)c1cn(C2OC(CO)C(O)C2O)c2ncnc(N)c12 (centres undefined) | . | ? | . | . | . | . | / | / | /
Cc1nn(Cc2ccccc2)c(C)c1C=C1C(=O)NC(=S)NC1=O | . | . | . | . | . | 14 | 70% | . | 8.0%
Cc1ccc(C2C(=O)NC(=O)NC2=O)cc1 | . | / | . | . | . | . | / | / | /
CN1CCN(c2cccc3c2C(=O)c2ccccc2C3=O)CC1 | . | . | / | / | / | . | / | / | /
Cc1ccccc1NP(=O)(Oc1ccccc1F)Oc1ccccc1F | -7.5 | . | . | . | . | . | . | . | .
Cc1cc(C)cc(N2C(=O)NC(=O)/C(=C/c3cccn3-c3ccc(Cl)cc3)C2=O)c1 | . | . | . | . | . | . | . | . | .
O=C1/C(=C\c2ccc(Cl)cc2Cl)N2CCC1CC2 | . | . | . | . | . | 7.7 | 6.5% | . | .
Nc1c(C(=O)NCc2ccco2)c2nc3ccccc3nc2n1CCN1CCCCC1 | . | . | . | . | . | . | . | . | 12%
SMILES | RGS4 act | Lipid droplet | MrgX1 antag | MrgX1 PAM | MrgX1 ag | RGS4 inh | RGS4 block valid | RGS4 uninduced | RGS4 inh ctr2 | others
O=C1/C(=C\c2cc3c(cc2Cl)OCO3)N2CCC1CC2 | . | . | . | . | . | . | / | / | /
COc1cccc(OCC(=O)N2CCN(C)CC2)c1 | . | / | . | . | . | . | / | / | /
Cc1cc(OCC(=O)N2CCC(C(=O)O)(c3ccccc3)CC2)c2c(C)c(C)c(=O)oc2c1 | . | . | . | . | . | . | / | / | /
CN1CCN(c2ccc3c(c2)S(=O)(=O)c2ccccc2C3=O)CC1 | . | / | . | . | 28 | . | / | / | / | MrgX1 ag confirm=.;HEK293 Ca flux=.;HEK293 Ca counter=.;HEK293 Ca cntr2=51
C[C@H]1CCC[C@@H](O)CCC/C=C/c2cc(O)cc(O)c2C(=O)O1 | . | / | . | . | 31 | . | / | / | / | MrgX1 ag confirm=176%;HEK293 Ca flux=.;HEK293 Ca counter=.;HEK293 Ca cntr2=.
COc1ccc(OC)c(CC(=O)N(C)C2CCCN(Cc3ccccc3F)C2)c1 (centres undefined) | . | . | . | . | . | . | / | / | /
CCC1=Nc2cc(C(=O)N3CCC4(CC3)OCCO4)ccc2Sc2ccc(C)cc21 | . | . | . | . | . | . | / | / | /
O=C1/C(=C\c2ccncc2)N2CCC1CC2 | . | . | . | . | . | . | / | / | /
Cc1c(C=C2C(=O)N(C)C(=S)N(C)C2=O)c2ccccc2n1CC(=O)NCC1CCCO1 (centres undefined) | . | . | . | . | . | 5.1 | 54% | . | 24%
CC(C)(C)c1ccc(O)c(N=Cc2c(O)ccc3ccccc23)c1 | . | . | . | . | 56 | . | / | / | / | MrgX1 ag confirm=115%;HEK293 Ca flux=.;HEK293 Ca counter=.;HEK293 Ca cntr2=46
CCN(CC)c1ccc(C=C2C(=O)NC(=S)NC2=O)cc1 | . | . | . | . | . | 36 | 56% | 30% | .
O=C1CCCN1CC#CCN1CCCC1 | . | . | . | . | 52 | . | / | / | / | MrgX1 ag confirm=226%;HEK293 Ca flux=.;HEK293 Ca counter=.;HEK293 Ca cntr2=49

Screening data as filed in PubChem.
